Source: ChEMBL document CHEMBL3580618, “New trisubstituted 1,2,4-triazoles as ghrelin receptor antagonists” (Bioorg Med Chem Lett, 2015)

How the values were obtained:
[1] = target: T1, Growth hormone secretagogue receptor type 1 (Homo sapiens, UniProt Q92847); assay: Antagonist activity at GHSR1a (unknown origin) assessed as inhibition of ghrelin-induced intracellular calcium mobilization; format: functional, cell-based
Outline: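 GHS-R1a-expressing cells; [Ca2+]i mobilization read. Compounds failing to raise calcium above 10% of maximal response (100% = 10^-7 M ghrelin) at 10^-5 M were treated as antagonists. […] One experiment, mean points from quadruplicate measurements.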

[2] = target: T1, Growth hormone secretagogue receptor type 1; assay: Displacement of 125I-[His9]-ghrelin from human GHSR1a expressed in LLC-PK1 cells by competitive binding assay; format: cell-based
[3] = Retention time of the compound by HPLC analysis; format: physicochemical
[4] = target: T1, Growth hormone secretagogue receptor type 1; assay: Antagonist activity at human GSHR1a expressed in mouse LTK cells assessed as inhibition of ghrelin-induced reporter gene expression after 6 hrs by CRE/luciferase reporter gene assay; format: functional, cell-based
Outline: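 Mouse LTK cells stably expressing human GHS-R1a with luciferase reporter under CRE elements and CMV minimal promoter. Cells incubated 6 h with 1 µM rolipram, test compound at various concentrations and saturating ghrelin. Cells then lysed and bioluminescence read. % inhibition: ghrelin-treated cells = 0%, untreated cells = 100%. Quadruplicate points. IC50 from one experiment for weaker compounds, mean of at least two experiments for nanomolar ones.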

[5] = Retention time of the compound by LC-MS analysis; format: physicochemical

T1 sequence (Q92847 whole entry): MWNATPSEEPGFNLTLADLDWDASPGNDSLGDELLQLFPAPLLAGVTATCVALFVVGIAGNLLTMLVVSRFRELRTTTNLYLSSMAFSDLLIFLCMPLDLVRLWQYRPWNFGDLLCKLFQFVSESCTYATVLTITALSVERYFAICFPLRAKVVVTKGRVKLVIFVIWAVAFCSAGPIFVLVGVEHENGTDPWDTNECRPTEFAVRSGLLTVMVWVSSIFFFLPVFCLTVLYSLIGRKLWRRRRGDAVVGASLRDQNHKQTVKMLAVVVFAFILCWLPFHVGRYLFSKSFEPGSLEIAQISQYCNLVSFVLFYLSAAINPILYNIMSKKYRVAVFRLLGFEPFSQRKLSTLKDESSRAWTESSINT

IC50 [1] [µM] | IC50 [2] [µM] | Retention_time [3] [min] | IC50 [4] [µM] | Retention_time [5] [min] | SMILES
0.671 | 0.38 | 1.58 | 0.427 | 1.35 | COc1ccc(Cn2c(CCc3ccccc3)nnc2[C@@H](Cc2c[nH]c3ccccc23)NC(=O)c2cccnc2N)cc1
0.082 | 0.15 | 1.93 | 0.073 | 1.85 | COc1ccc(Cn2c(CCc3ccccc3)nnc2[C@@H](Cc2c[nH]c3ccccc23)NC(=O)c2nccc3ccccc23)cc1
0.025 | 0.006 | 1.55 | 0.021 | 1.5 | COc1ccc(Cn2c(CCc3ccccc3)nnc2[C@@H](Cc2c[nH]c3ccccc23)NC(=O)c2cccc(N)n2)cc1
0.007 | 0.003 | 1.73 | 0.0088 | 1.67 | COc1ccc(Cn2c(CCc3ccccc3)nnc2[C@@H](Cc2c[nH]c3ccccc23)NC(=O)c2ncccc2F)cc1
0.51 | 0.25 | 1.76 | 0.193 | 1.66 | COc1ccc(Cn2c(CCc3ccccc3)nnc2[C@@H](Cc2c[nH]c3ccccc23)NC(=O)c2cccnc2Br)cc1
0.404 | 0.1 | 1.9 | 0.126 | 1.87 | COc1ccc(Cn2c(CCc3ccccc3)nnc2[C@@H](Cc2c[nH]c3ccccc23)NC(=O)c2cc3ccccc3cn2)cc1
0.0046 | 0.004 | 1.82 | 0.0028 | 1.65 | COc1ccc(Cn2c(CCc3ccccc3)nnc2[C@@H](Cc2c[nH]c3ccccc23)NC(=O)c2ncc(F)cc2F)cc1
0.0078 | 0.002 | 1.86 | 0.009 | 1.76 | COc1ccc(Cn2c(CCc3ccccc3)nnc2[C@@H](Cc2c[nH]c3ccccc23)NC(=O)c2cccc(OC)n2)cc1

Second part, the molecule before the results:

SMILES | IC50 [1] [µM] | IC50 [2] [µM] | Retention_time [3] [min] | IC50 [4] [µM] | Retention_time [5] [min]
COc1ccc(Cn2c(CCc3ccccc3)nnc2[C@@H](Cc2c[nH]c3ccccc23)NC(=O)c2cncc(Br)c2)cc1 | 0.088 | 0.084 | 1.85 | 0.222 | 1.85
COc1ccc(Cn2c(CCc3ccccc3)nnc2[C@H](N)Cc2c[nH]c3ccccc23)cc1 |  | > 1 |  |  | 
COc1ccc(Cn2c(CCc3ccccc3)nnc2[C@@H](Cc2c[nH]c3ccccc23)NC(=O)c2ncccc2O)cc1 | 0.165 | 0.24 | 1.86 | 0.108 | 1.82
COc1ccc(Cn2c(CCc3ccccc3)nnc2[C@@H](Cc2c[nH]c3ccccc23)NC(=O)c2ccc(Cl)nc2)cc1 | 1.01 | 0.13 | 1.8 | 0.771 | 1.52
COc1ccc(Cn2c(CCc3ccccc3)nnc2[C@@H](Cc2c[nH]c3ccccc23)NC(=O)c2ccc(N3CCCC3)cn2)cc1 | 2.11 | 0.065 | 1.76 | 1.21 | 1.8
COc1ccc(Cn2c(CCc3ccccc3)nnc2[C@@H](Cc2c[nH]c3ccccc23)NC(=O)c2cccc(C)n2)cc1 | 0.0054 | 0.0034 | 1.82 | 0.0075 | 1.74
COc1ccc(Cn2c(CCc3ccccc3)nnc2[C@@H](Cc2c[nH]c3ccccc23)NC(=O)c2ncccc2C(=O)c2ccccc2)cc1 | 0.23 | 0.24 | 1.88 | 0.313 | 1.83
COc1ccc(Cn2c(CCc3ccccc3)nnc2[C@@H](Cc2c[nH]c3ccccc23)NC(=O)c2cccnc2)cc1 | 0.337 | 0.122 | 1.61 | 0.411 | 1.57
COc1ccc(Cn2c(CCc3ccccc3)nnc2[C@@H](Cc2c[nH]c3ccccc23)NC(=O)c2cccc(F)n2)cc1 | 0.0021 | 0.002 | 1.84 | 0.0021 | 1.67
COc1ccc(Cn2c(CCc3ccccc3)nnc2[C@@H](Cc2c[nH]c3ccccc23)NC(=O)c2cccc[n+]2[O-])cc1 | 0.112 | 0.042 | 1.73 | 0.079 | 1.59
COc1ccc(Cn2c(CCc3ccccc3)nnc2[C@@H](Cc2c[nH]c3ccccc23)NC(=O)c2ccncc2)cc1 |  | 0.22 |  | 0.828 | 
COc1ccc(Cn2c(CCc3ccccc3)nnc2[C@@H](Cc2c[nH]c3ccccc23)NC(=O)c2ccccn2)cc1 | 0.0045 |  |  | 0.006 | 
